Structures are written as SMILES.

We go through 18 compounds from ChEMBL document CHEMBL2311279, “Discovery of a new series of [1,2,4]triazolo[4,3-a]quinoxalines as dual phosphodiesterase 2/phosphodiesterase 10 (PDE2/PDE10) inhibitors” (Bioorg Med Chem Lett, 2013).

Data set [1] has as its target cGMP-dependent 3',5'-cyclic phosphodiesterase (Homo sapiens, UniProt O00408). Put plainly: Inhibition of human recombinant PDE2A expressed in Sf9 cells by scintillation proximity assay.
Data set [2] in a line: Drug level in Wistar rat brain at 10 mg/kg, sc after 1 hr. To be noted: read-out: Drug uptake. On the set-up: dose 10 mg/kg, route subcutaneous. In kind it is ADME, organism-based. In short, it runs like this: (§1)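 Male rats dosed once at 10 mg/kg, subcutaneously or orally. Vehicle was mostly 20% HP-b-CD at pH 4, with some dosing in 0.5% methocel suspension or H2O + tartaric acid. Brain (ng/g) and plasma (ng/mL) were sampled 1 h after dosing, and the brain/plasma ratio was derived from these. Values are geometric means of at least two runs ± SEM.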

Data set [3] in a line: Ratio of drug level brain to plasma in Wistar rat at 10 mg/kg, sc after 1 hr. Format: ADME, organism-based. On the set-up: dose 10 mg/kg, route subcutaneous. To be noted: read-out: BPR. In a few lines:
as §1

Data set [4] in a line: Plasma concentration in Wistar rat at 10 mg/kg, sc after 1 hr. On the set-up: dose 10 mg/kg, route subcutaneous. In kind it is ADME, organism-based. In a few lines: as §1
A further data set relates to Hippocampus. The experiment in a line: Drug uptake in Wistar rat hippocampus at 0.03 mg/kg, iv after 2 to 30 mins. In kind it is ADME, organism-based. Set-up: dose 0.03 mg/kg, route intravenous. To be noted: in vivo. In a few lines: (§2)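 Male Wistar rats (180–200 g) received 0.03 mg/kg i.v. and were killed at 2, 5, 10 and 30 min, with 3 rats per time point. Brains were rapidly removed and dissected into striatum, hippocampus and whole cortex. Each region was homogenized by ultrasonic probe in 4 volumes of 75% acetonitrile and centrifuged, then drug was quantified by LC-MS.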

The nature of data set [5]: Ratio of drug level brain to plasma in Sprague-Dawley rat at 10 mg/kg, sc after 1 hr. In kind it is ADME, organism-based. On the set-up: dose 10 mg/kg, route subcutaneous. Conditions: read-out: BPR; call rule not given here. In short, it runs like this: as §1
Another data set concerns Cortex. The experiment in a line: Drug uptake in Wistar rat cortex at 0.03 mg/kg, iv after 2 to 30 mins. Set-up: dose 0.03 mg/kg, route intravenous. Conditions: in vivo. Format: ADME, organism-based. In short, it runs like this: as §2
Data set [6] deals with Dual 3',5'-cyclic-AMP and -GMP phosphodiesterase 11A (Homo sapiens, UniProt Q9HCR9). Put plainly: Inhibition of human recombinant PDE11A expressed in Sf9 cells by scintillation proximity assay.
The target of data set [7] is cGMP-specific 3',5'-cyclic phosphodiesterase (Homo sapiens, UniProt O76074). Put plainly: Inhibition of human recombinant PDE5A expressed in Sf9 cells by scintillation proximity assay.
Data set [8] deals with High affinity cGMP-specific 3',5'-cyclic phosphodiesterase 9A (Homo sapiens, UniProt O76083). Put plainly: Inhibition of human recombinant PDE9A expressed in Sf9 cells by scintillation proximity assay.
Another data set concerns Striatum. Put plainly: Drug uptake in Wistar rat striatum at 0.03 mg/kg, iv after 2 to 30 mins. Format: ADME, organism-based. Conditions: in vivo. Set-up: dose 0.03 mg/kg, route intravenous. In short, it runs like this:
as §2

A short description of data set [9]: Plasma concentration in Sprague-Dawley rat at 10 mg/kg, sc after 1 hr. In kind it is ADME, organism-based. On the set-up: dose 10 mg/kg, route subcutaneous. In a few lines:
as §1

The target of the next data set is Phosphodiesterase 6. Put plainly: Inhibition of human recombinant PDE6AB expressed in Sf9 cells by scintillation proximity assay.
A short description of data set [10]: Drug level in Sprague-Dawley rat brain at 10 mg/kg, sc after 1 hr. In kind it is ADME, organism-based. Set-up: dose 10 mg/kg, route subcutaneous. Conditions: read-out: Drug uptake. In short, it runs like this:
as §1

Data set [11] has as its target cGMP-inhibited 3',5'-cyclic phosphodiesterase 3A (Homo sapiens, UniProt Q14432). Put plainly: Inhibition of human recombinant PDE3A expressed in Sf9 cells by scintillation proximity assay.
The target in data set [12] is cGMP-inhibited 3',5'-cyclic phosphodiesterase 3B (Homo sapiens, UniProt Q13370). Put plainly: Inhibition of human recombinant PDE3B expressed in Sf9 cells by scintillation proximity assay.
For data set [13], the target named is High affinity 3',5'-cyclic-AMP phosphodiesterase 7A (Homo sapiens, UniProt Q13946). The experiment in a line: Inhibition of human recombinant PDE7A expressed in Sf9 cells by scintillation proximity assay.
The target of data set [14] is Dual specificity calcium/calmodulin-dependent 3',5'-cyclic nucleotide phosphodiesterase 1B (Homo sapiens, UniProt Q01064). The experiment in a line: Inhibition of human recombinant PDE1B expressed in Sf9 cells by scintillation proximity assay.
The target of data set [15] is 3',5'-cyclic-AMP phosphodiesterase 4A (Homo sapiens, UniProt P27815). Put plainly: Inhibition of human recombinant PDE4A expressed in Sf9 cells by scintillation proximity assay.
A short description of data set [16]: Selectivity ratio of IC50 for rat PDE10A to IC50 for human recombinant PDE2A. In short, it runs like this: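 Inhibition of rat PDE10A and human PDE2A enzymes measured in vitro. IC50 values are mean ± SD of at least two experiments unless otherwise specified. The ratio is rat PDE10A IC50 divided by human PDE2A IC50.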
Data set [17] can be described thus: Plasma concentration in Wistar rat at 10 mg/kg, po after 1 hr. On the set-up: dose 10 mg/kg, route oral. Format: ADME, organism-based. In a few lines: as §1
Data set [18] is described as follows: Drug level in Wistar rat brain at 10 mg/kg, po after 1 hr. To be noted: read-out: Drug uptake. Set-up: dose 10 mg/kg, route oral. Format: ADME, organism-based. In a few lines:
as §1

Data set [19] in a line: Ratio of drug level brain to plasma in Wistar rat at 10 mg/kg, po after 1 hr. Format: ADME, organism-based. Set-up: dose 10 mg/kg, route oral. To be noted: read-out: BPR. In short, it runs like this:
as §1

Data set [20] can be described thus: Ratio of drug level brain to plasma in Sprague-Dawley rat at 10 mg/kg, po after 1 hr. In kind it is ADME, organism-based. Set-up: dose 10 mg/kg, route oral. To be noted: read-out: BPR. In short, it runs like this:
as §1

A short description of data set [21]: Plasma concentration in Sprague-Dawley rat at 10 mg/kg, po after 1 hr. Format: ADME, organism-based. Set-up: dose 10 mg/kg, route oral. In a few lines: as §1
Data set [22] can be described thus: Drug level in Sprague-Dawley rat brain at 10 mg/kg, po after 1 hr. In kind it is ADME, organism-based. On the set-up: dose 10 mg/kg, route oral. To be noted: read-out: Drug uptake. In short, it runs like this:
as §1

Chain of cGMP-dependent 3',5'-cyclic phosphodiesterase (O00408 whole entry): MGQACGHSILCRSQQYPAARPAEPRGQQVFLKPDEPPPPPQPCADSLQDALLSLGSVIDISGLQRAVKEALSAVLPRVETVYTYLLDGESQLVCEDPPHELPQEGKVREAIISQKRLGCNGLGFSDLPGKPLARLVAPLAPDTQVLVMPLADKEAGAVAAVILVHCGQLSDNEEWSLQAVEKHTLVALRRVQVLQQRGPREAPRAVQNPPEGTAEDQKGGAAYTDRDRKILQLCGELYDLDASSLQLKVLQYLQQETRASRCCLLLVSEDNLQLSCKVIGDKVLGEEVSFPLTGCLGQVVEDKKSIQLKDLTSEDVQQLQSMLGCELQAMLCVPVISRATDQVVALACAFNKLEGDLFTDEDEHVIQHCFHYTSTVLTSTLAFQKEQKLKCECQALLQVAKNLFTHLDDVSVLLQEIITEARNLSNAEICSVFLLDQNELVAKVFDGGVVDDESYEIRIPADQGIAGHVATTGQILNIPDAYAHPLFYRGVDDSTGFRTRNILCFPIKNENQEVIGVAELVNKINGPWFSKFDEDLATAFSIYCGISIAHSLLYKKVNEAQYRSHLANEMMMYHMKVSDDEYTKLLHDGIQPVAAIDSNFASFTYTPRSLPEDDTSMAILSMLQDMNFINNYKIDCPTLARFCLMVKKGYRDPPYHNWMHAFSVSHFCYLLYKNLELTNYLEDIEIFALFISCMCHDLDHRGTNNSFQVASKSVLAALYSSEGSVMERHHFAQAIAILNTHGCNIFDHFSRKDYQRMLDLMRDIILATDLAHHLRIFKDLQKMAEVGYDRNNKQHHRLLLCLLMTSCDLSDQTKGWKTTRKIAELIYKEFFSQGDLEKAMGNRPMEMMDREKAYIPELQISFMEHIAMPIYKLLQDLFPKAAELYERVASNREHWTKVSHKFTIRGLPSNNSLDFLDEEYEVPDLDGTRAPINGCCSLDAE
Chain of 3',5'-cyclic-AMP phosphodiesterase 4A (P27815 whole entry): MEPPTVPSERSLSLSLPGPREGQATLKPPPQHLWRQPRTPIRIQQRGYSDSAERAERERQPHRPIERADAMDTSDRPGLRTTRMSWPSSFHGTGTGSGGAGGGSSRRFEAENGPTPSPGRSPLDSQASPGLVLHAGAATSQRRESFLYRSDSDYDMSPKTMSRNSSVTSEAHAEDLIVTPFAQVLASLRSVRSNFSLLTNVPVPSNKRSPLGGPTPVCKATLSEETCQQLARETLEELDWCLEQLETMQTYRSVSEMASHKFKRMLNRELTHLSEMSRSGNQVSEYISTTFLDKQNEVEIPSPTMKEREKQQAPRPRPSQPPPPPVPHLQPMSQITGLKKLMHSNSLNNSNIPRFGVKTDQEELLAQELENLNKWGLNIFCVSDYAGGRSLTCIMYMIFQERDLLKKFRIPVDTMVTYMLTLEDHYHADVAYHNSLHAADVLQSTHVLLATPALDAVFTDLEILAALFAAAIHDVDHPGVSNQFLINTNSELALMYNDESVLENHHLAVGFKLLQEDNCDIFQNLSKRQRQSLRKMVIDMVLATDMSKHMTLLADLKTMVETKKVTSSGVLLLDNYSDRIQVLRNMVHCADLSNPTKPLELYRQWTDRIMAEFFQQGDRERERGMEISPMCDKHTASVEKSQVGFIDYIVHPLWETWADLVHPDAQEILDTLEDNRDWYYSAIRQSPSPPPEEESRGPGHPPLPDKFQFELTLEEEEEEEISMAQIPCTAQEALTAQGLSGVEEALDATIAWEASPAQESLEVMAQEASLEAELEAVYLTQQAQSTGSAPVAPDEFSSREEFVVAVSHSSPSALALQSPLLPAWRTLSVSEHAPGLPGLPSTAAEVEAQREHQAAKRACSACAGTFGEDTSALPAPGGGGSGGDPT
Chain of Dual specificity calcium/calmodulin-dependent 3',5'-cyclic nucleotide phosphodiesterase 1B (Q01064 whole entry): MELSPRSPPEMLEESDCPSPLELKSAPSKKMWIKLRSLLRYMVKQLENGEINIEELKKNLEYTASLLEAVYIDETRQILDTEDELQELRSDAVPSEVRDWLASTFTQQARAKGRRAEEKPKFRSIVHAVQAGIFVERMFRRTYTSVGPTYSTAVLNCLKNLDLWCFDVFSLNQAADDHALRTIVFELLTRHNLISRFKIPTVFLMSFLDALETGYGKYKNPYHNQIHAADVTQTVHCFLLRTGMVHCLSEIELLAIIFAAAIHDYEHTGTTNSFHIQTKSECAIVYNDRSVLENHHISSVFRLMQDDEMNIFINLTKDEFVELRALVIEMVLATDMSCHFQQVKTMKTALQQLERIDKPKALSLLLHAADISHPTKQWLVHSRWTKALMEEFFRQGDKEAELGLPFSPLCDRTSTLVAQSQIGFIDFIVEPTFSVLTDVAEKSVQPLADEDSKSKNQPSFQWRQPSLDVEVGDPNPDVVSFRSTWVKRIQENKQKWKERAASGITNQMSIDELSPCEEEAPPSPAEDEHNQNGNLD
Chain of High affinity 3',5'-cyclic-AMP phosphodiesterase 7A (Q13946 whole entry): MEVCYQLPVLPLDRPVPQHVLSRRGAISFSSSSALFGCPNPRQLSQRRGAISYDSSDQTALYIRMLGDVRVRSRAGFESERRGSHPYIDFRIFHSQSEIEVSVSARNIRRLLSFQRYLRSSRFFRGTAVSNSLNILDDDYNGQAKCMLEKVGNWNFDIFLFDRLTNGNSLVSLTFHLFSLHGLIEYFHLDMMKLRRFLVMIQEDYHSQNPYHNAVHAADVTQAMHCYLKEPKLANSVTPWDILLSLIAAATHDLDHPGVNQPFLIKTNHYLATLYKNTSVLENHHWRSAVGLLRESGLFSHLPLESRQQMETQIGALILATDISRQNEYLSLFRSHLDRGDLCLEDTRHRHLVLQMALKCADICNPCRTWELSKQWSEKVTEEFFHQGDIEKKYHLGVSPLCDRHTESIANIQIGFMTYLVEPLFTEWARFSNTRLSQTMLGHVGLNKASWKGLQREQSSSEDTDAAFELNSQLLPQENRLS
Chain of High affinity cGMP-specific 3',5'-cyclic phosphodiesterase 9A (O76083 whole entry): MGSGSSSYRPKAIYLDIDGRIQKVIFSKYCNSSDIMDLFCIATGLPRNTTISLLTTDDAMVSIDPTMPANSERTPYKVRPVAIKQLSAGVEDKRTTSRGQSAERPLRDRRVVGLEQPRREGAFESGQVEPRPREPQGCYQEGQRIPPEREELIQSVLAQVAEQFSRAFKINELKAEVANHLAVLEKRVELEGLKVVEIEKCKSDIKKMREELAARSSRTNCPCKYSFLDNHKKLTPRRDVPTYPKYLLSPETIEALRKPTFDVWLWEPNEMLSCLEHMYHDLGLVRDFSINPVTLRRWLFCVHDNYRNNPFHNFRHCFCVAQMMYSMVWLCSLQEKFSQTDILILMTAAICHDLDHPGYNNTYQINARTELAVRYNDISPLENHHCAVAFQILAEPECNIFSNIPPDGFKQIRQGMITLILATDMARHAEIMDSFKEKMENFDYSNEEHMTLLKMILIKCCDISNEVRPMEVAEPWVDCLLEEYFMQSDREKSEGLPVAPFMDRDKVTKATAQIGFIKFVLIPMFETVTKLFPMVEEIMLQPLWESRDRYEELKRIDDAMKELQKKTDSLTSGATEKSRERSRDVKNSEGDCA
Chain of cGMP-inhibited 3',5'-cyclic phosphodiesterase 3A (Q14432 whole entry): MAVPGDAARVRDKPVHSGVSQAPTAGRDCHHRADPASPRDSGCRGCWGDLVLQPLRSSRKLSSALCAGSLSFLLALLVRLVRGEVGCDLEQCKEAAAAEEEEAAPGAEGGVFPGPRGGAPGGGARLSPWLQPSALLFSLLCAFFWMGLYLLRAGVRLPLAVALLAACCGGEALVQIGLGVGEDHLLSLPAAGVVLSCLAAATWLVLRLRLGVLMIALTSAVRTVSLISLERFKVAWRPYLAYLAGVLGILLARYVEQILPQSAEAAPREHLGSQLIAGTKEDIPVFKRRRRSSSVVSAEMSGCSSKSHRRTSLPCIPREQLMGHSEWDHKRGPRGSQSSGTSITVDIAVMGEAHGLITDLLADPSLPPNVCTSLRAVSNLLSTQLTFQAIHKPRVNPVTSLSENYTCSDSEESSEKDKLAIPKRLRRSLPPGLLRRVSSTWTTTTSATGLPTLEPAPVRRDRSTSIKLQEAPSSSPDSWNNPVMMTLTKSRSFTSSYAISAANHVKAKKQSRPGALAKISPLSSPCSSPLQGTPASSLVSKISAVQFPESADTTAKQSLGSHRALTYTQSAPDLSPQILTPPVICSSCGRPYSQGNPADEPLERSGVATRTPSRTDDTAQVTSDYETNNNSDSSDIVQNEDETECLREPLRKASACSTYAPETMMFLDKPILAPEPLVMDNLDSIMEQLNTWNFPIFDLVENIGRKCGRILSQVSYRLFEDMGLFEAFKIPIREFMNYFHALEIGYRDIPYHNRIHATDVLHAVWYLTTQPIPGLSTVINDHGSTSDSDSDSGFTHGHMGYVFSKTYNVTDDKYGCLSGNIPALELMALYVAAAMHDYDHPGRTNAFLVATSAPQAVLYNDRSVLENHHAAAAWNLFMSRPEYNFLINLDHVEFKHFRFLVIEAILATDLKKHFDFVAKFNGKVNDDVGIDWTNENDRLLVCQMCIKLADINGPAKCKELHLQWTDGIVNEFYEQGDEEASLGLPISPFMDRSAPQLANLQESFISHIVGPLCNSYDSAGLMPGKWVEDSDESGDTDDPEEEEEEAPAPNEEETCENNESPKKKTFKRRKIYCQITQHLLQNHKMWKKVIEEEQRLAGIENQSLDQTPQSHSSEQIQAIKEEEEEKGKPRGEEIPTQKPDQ

On to `CCNC(=O)c1ccc2nc(C)c3nnc(-c4ccccc4F)n3c2c1`, for which the IC50 in [1] was 2.8 nM.

Consider `Cc1nc2ccc(C(=O)NCCN3CCCC3)cc2n2c(-c3ccccc3Cl)nnc12`, for which the concentration at 1 h is 143 ng/g in [2] and 1070 ng/mL in [4]. The Kp at 1 h in [3] turned out to be 0.14. Besides, the concentration for half-maximal inhibition (IC50) in data set [1] was 2.2 nM.

`CCNC(=O)c1ccc2nc(C)c3nnc(-c4cccnc4OC)n3c2c1`: the IC50 in data set [1] was 28 nM.

Take `Cc1nc2ccc(CN3CCOCC3)cc2n2c(-c3ccccc3Cl)nnc12`: the Drug uptake entry in the data set with Hippocampus, in the data set on Cortex and in the data set with Striatum was “Active” each time. Moreover, the Kp at 1 h in [5] came out at 0.62. The IC50 in data set [6] was more than 10000 nM; in data set [7], more than 10000 nM; in data set [8] it was more than 10000 nM; at Phosphodiesterase 6, 2280 nM; in data set [11], 7760 nM; in data set [12], more than 10000 nM. In addition, the IC50 in data set [1] is 2.8 nM; in [13], 1910 nM; in data set [14] it was 4900 nM; in data set [15], more than 10000 nM. Also, the results for the concentration at 1 h in [9] and in data set [10] were 299 ng/mL and 189 ng/g, respectively.

With `CCNC(=O)c1ccc2nc(C)c3nnc(-c4cnccc4C)n3c2c1`, the Kp at 1 h in data set [5] is 0.036. The concentration at 1 h worked out at 2800 ng/mL in data set [9] and 98 ng/g in data set [10].

`Cc1nc2ccc(CN3CCCC(CO)C3)cc2n2c(-c3ccccc3Cl)nnc12` (centres undefined): the concentration at 1 h in data set [2] was determined as 99 ng/g; in data set [4] it was 569 ng/mL. Also, the Kp at 1 h in data set [3] is 0.18.

Turning to `Cc1nc2ccc(C(=O)N(C)Cc3ccccc3)cc2n2c(-c3ccccc3Cl)nnc12`, in [1], the IC50 amounted to 19 nM.

Consider `CCOC(=O)c1ccc2nc(C)c3nnc(-c4ccccc4Cl)n3c2c1`, for which, in data set [1], the IC50 was 4.4 nM.

With `CCNC(=O)c1ccc2nc(C)c3nnc(-c4ccccn4)n3c2c1`, in [1], the half-maximal inhibitory concentration (IC50) was 263 nM.

Take `CCNC(=O)c1ccc2nc(C)c3nnc(-c4ccccc4OC)n3c2c1`: the IC50 in [1] stood at 5.9 nM.

In the case of `Cc1nc2ccc(C(=O)NCCc3ccccc3)cc2n2c(-c3ccccc3Cl)nnc12`, in [1], the IC50 came to 1.7 nM.

Regarding `Cc1nc2ccc(CN3CCC(O)CC3)cc2n2c(-c3ccccc3Cl)nnc12`, the IC50 in [1] amounted to 9.7 nM.

With `Cc1nc2ccc(C(=O)NCc3ccccc3)cc2n2c(-c3ccccc3Cl)nnc12`, the IC50 in data set [1] was found to be 0.38 nM. Further, the Ratio IC50 in [16] is 32.

Take `CCNCc1ccc2nc(C)c3nnc(-c4ccccc4Cl)n3c2c1`: the Kp at 1 h in data set [5] was found to be 0.73. Moreover, the concentration at 1 h in [9] was 845 ng/mL; in data set [10], 628 ng/g.

For the compound `Cc1nc2ccc(CN3CCN(C)CC3)cc2n2c(-c3ccccc3Cl)nnc12`, the IC50 in data set [1] was determined as 7.1 nM.

As to `Cc1nc2ccc(C(=O)NCCN3CCOCC3)cc2n2c(-c3ccccc3Cl)nnc12`, the concentration at 1 h in [2] was 88 ng/g; in data set [4], 2540 ng/mL. Further, the Kp at 1 h in [3] stood at 0.034.

For the compound `CCNC(=O)c1ccc2nc(C)c3nnc(-c4ccccc4Cl)n3c2c1`, the concentration at 1 h in [17] was determined as 1880 ng/mL; in [18], 185 ng/g. For the same compound, the Kp at 1 h in data set [19] turned out to be 0.11.

Regarding `CCNC(=O)c1ccc2nc(C)c3nnc(-c4cncc(OC)c4)n3c2c1`, in data set [20], the Kp at 1 h was found to be 0.034. In addition, the concentration at 1 h in data set [21] was 467 ng/mL; in [22], 16 ng/g.
